Active and inactive are the calls of the source. The calls are words filed in the database; no cut-off is given here.
Experiments:
[1] = tested on: DU-145; test: Inhibition of colony formation in human DU145 cells at 2.5 to 10 uM after 10 days by clonogenic assay; assay type: functional, cell-based
How it was run: (§1)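 DU145 or PC3 plated at 3 × 10^2 per well and adhered 18 h. Then 2.5, 5 or 10 μM compound, DMSO or medium alone. Grown 10 days until colonies were visible. Colonies fixed in 4% paraformaldehyde and stained with 0.25% crystal violet in 25% methanol.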

[2] = tested on: DU-145; test: Induction of apoptosis in human DU145 cells assessed as late apoptotic cells at 10 uM after 72 hrs using annexin V and propidium iodide staining by flow cytometric analysis relative to control; assay type: functional
How it was run: (§2)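 DU145 plated at 2 × 10^5 per well and adhered 18 h. Then 5 or 10 μM compound, DMSO or untreated, for 24, 48 or 72 h. Trypsinized, PBS-washed, stained with annexin V-FITC plus propidium iodide. By flow cytometry, quadrants scored as viable, apoptotic (annexin+/PI−), necrotic (PI+ only) or late apoptotic/necrotic (double positive).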

[3] = tested on: DU-145; test: Induction of apoptosis in human DU145 cells using annexin V and propidium iodide staining at 5 uM after 72 hrs by flow cytometric analysis; assay type: functional; how it was run: as §2
[4] = tested on: DU-145; test: Induction of apoptosis in human DU145 cells assessed as viable cells at 10 uM after 24 hrs using annexin V and propidium iodide staining by flow cytometric analysis relative to control; assay type: functional; settings: DU-145, 24 h, read-out: Activity; how it was run: as §2
[5] = tested on: DU-145; test: Induction of apoptosis in human DU145 cells assessed as early apoptotic cells at 10 uM after 72 hrs using annexin V and propidium iodide staining by flow cytometric analysis relative to control; assay type: functional; how it was run: as §2
[6] = tested on: DU-145; test: Induction of apoptosis in human DU145 cells assessed as caspase-3 activation at 10 uM after 24 hrs by immunoblotting; assay type: functional, cell-based
How it was run: (§3)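 Cells treated with 10 μM compound or DMSO over a time course. Lysed in Tris/NaCl/EDTA/deoxycholate/IGEPAL buffer, pH 7.5, with protease and phosphatase inhibitors. Protein measured by BCA and equal amounts immunoblotted. Membranes blocked in 5% milk, then probed overnight at 4 °C with anti-PARP-1 (200 ng/mL; full length 116 kDa, cleaved 89 kDa) or anti-cleaved caspase-3 (1:1000). GAPDH loading control, chemiluminescent detection.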

[7] = tested on: DU-145; test: Induction of apoptosis in human DU145 cells assessed as late apoptotic cells at 10 uM after 48 hrs using annexin V and propidium iodide staining by flow cytometric analysis relative to control; assay type: functional; how it was run: as §2
[8] = tested on: DU-145; test: Induction of apoptosis in human DU145 cells using annexin V and propidium iodide staining at 5 uM after 48 hrs by flow cytometric analysis; assay type: functional; how it was run: as §2
[9] = tested on: DU-145; test: Cell cycle arrest in human DU145 cells assessed as accumulation at S phase at 10 uM after 48 hrs using propidium iodide staining by flow cytometry (reference value: 25%); assay type: functional
[10] = tested on: DU-145; test: Induction of apoptosis in human DU145 cells assessed as viable cells at 10 uM after 72 hrs using annexin V and propidium iodide staining by flow cytometric analysis relative to control; assay type: functional; settings: DU-145, 72 h, read-out: Activity; how it was run: as §2
[11] = tested on: DU-145; test: Cell cycle arrest in human DU145 cells assessed as accumulation at G1 phase at 10 uM after 24 hrs using propidium iodide staining by flow cytometry (reference value: 39%); assay type: functional
[12] = tested on: PC-3; test: Antiproliferative activity against human PC3 cells at 10 uM; assay type: functional, cell-based
How it was run: (§4)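 DU145 in DMEM and PC3 in F-12K, each with 10% FBS and penicillin/streptomycin, at 37 °C, 5% CO2. Compound added directly to the medium. Antiproliferative activity read after three days of treatment.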

[13] = tested on: DU-145; test: Induction of apoptosis in human DU145 cells assessed as necrotic cells at 10 uM after 72 hrs using annexin V and propidium iodide staining by flow cytometric analysis relative to control; assay type: functional; how it was run: as §2
[14] = tested on: PC-3; test: Induction of apoptosis in human PC3 cells assessed as PARP-1 cleavage at 10 uM after 24 to 72 hrs by immunoblotting; assay type: functional, cell-based; how it was run: as §3
[15] = tested on: DU-145; test: Induction of apoptosis in human DU145 cells using annexin V and propidium iodide staining at 5 uM after 24 hrs by flow cytometric analysis; assay type: functional; how it was run: as §2
[16] = tested on: DU-145; test: Induction of apoptosis in human DU145 cells assessed as necrotic cells at 10 uM after 24 hrs using annexin V and propidium iodide staining by flow cytometric analysis relative to control; assay type: functional; how it was run: as §2
[17] = tested on: DU-145; test: Induction of apoptosis in human DU145 cells assessed as viable cells at 10 uM after 48 hrs using annexin V and propidium iodide staining by flow cytometric analysis relative to control; assay type: functional; settings: DU-145, 48 h, read-out: Activity; how it was run: as §2
[18] = tested on: DU-145; test: Antiproliferative activity against human DU145 cells by SRB assay; assay type: functional
[19] = tested on: DU-145; test: Induction of apoptosis in human DU145 cells assessed as PARP-1 cleavage at 10 uM after 24 hrs by immunoblotting; assay type: functional, cell-based; how it was run: as §3
[20] = tested on: DU-145; test: Induction of apoptosis in human DU145 cells assessed as PARP-1 cleavage at 10 uM after 48 to 72 hrs by immunoblotting; assay type: functional, cell-based; how it was run: as §3
[21] = tested on: DU-145; test: Inhibition of mitosis in human DU145 cells assessed as abnormal mitosis at 10 uM after 48 hrs by fluorescent microscopy; assay type: functional, cell-based
How it was run: (§5)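 DU145 plated at 2.5 × 10^4 on glass coverslips, 18 h. Then 10 μM compound for 24 or 48 h, or DMSO for 48 h. Fixed in 4% paraformaldehyde, permeabilized with 0.1% Triton X-100, blocked with 3% BSA. Stained with Alexa Fluor 488 anti-α-tubulin (60 min) and DAPI, then imaged by confocal microscopy for aberrant mitotic figures.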

[22] = tested on: DU-145; test: Induction of apoptosis in human DU145 cells assessed as DNA fragmentation formation at 10 uM after 48 to 72 hrs […]; assay type: functional, cell-based
How it was run: (§6)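 Cells (2 × 10^6, adherent plus floating) collected after 10 μM compound or DMSO. Lysed in 1% NP-40/EDTA/Tris, treated with RNase A (1 h, 37 °C) then proteinase K (1 h, 50 °C). Phenol–chloroform extracted, precipitated with isopropanol. Run on a 1.8% agarose gel, ethidium bromide stained, UV read for the oligonucleosomal DNA ladder.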

[23] = tested on: PC-3; test: Induction of apoptosis in human PC3 cells assessed as caspase-3 activation at 10 uM after 24 to 72 hrs by immunoblotting; assay type: functional, cell-based; how it was run: as §3
[24] = tested on: DU-145; test: Induction of apoptosis in human DU145 cells assessed as necrotic cells at 10 uM after 48 hrs using annexin V and propidium iodide staining by flow cytometric analysis relative to control; assay type: functional; how it was run: as §2
[25] = tested on: DU-145; test: Induction of apoptosis in human DU145 cells assessed as early apoptotic cells at 10 uM after 48 hrs using annexin V and propidium iodide staining by flow cytometric analysis relative to control; assay type: functional; how it was run: as §2
[26] = tested on: PC-3; test: Induction of apoptosis in human PC3 cells assessed as DNA fragmentation formation at 10 uM after 48 to 72 hrs […]; assay type: functional, cell-based; how it was run: as §6
[27] = tested on: DU-145; test: Induction of apoptosis in human DU145 cells assessed as early apoptotic cells at 10 uM after 24 hrs using annexin V and propidium iodide staining by flow cytometric analysis relative to control; assay type: functional; how it was run: as §2
[28] = tested on: DU-145; test: Antiproliferative activity against human DU145 cells at 10 uM; assay type: functional, cell-based; how it was run: as §4
[29] = tested on: DU-145; test: Cell cycle arrest in human DU145 cells assessed as accumulation at S phase at 10 uM after 24 hrs using propidium iodide staining by flow cytometry (reference value: 28%); assay type: functional
[30] = tested on: DU-145; test: Induction of cell death in human DU145 cells at 10 uM after 72 hrs by trypan blue exclusion assay; assay type: functional
How it was run: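 DU145 left untreated, or given 10 μM compound or DMSO, for 72 h. All adherent and floating cells harvested, stained with trypan blue and counted at once. Result is % blue (nonviable) cells, mean of three independent experiments with standard error.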

[31] = tested on: DU-145; test: Inhibition of mitosis in human DU145 cells assessed as condensed chromosomes and mitotic spindles formation at 10 uM after 24 hrs by fluorescent microscopy; assay type: functional, cell-based; how it was run: as §5
[32] = tested on: DU-145; test: Induction of apoptosis in human DU145 cells assessed as late apoptotic cells at 10 uM after 24 hrs using annexin V and propidium iodide staining by flow cytometric analysis relative to control; assay type: functional; how it was run: as §2
[33] = tested on: PC-3; test: Inhibition of colony formation in human PC3 cells at 2.5 to 10 uM after 10 days by clonogenic assay; assay type: functional, cell-based; how it was run: as §1
[34] = tested on: DU-145; test: Cell cycle arrest in human DU145 cells assessed as accumulation at G1 phase at 10 uM after 48 hrs using propidium iodide staining by flow cytometry (reference value: 37%); assay type: functional
[35] = tested on: DU-145; test: Cell cycle arrest in human DU145 cells assessed as accumulation at G2/M phase at 10 uM after 24 hrs using propidium iodide staining by flow cytometry (reference value: 31%); assay type: functional
[36] = tested on: DU-145; test: Cell cycle arrest in human DU145 cells assessed as accumulation at G2/M phase at 10 uM after 48 hrs using propidium iodide staining by flow cytometry (reference value: 36%); assay type: functional
[37] = tested on: DU-145; test: Induction of apoptosis in human DU145 cells assessed as caspase-3 activation at 10 uM after 48 to 72 hrs by immunoblotting; assay type: functional, cell-based; how it was run: as §3

Q: What does the source list for `C[C@@H]1CC[C@H]2[C@H]3[C@H](O[C@]4([C@]5(O)CC6(C)C(=O)OC5C[C@@]6(C)O)CC[C@@]31O4)[C@H]1O[C@]13CC=CC(=O)[C@]23C` [PHYSANGULIDINE A]?
A: inhibition [1]: Active; Activity [2]: 28.4%; Activity [3]: 11.5%; viability at 10 µM [4]: 88.1%; Activity [5]: 46.4%; Activity [6]: inactive; Activity [7]: 13.9%; Activity [8]: 9.2%; Activity [9]: 12%; viability at 10 µM [10]: 24.9%; Activity [11]: 8%; inhibition [12]: Active; Activity [13]: 0.308%; Activity [14]: Active; Activity [15]: 5.2%; Activity [16]: 0.77%; viability at 10 µM [17]: 53.2%; GI50 [18]: 3.6 µM; Activity [19]: inactive; Activity [20]: Active; inhibition [21]: Active; Activity [22]: Active; Activity [23]: Active; Activity [24]: 0.604%; Activity [25]: 32.3%; Activity [26]: Active; Activity [27]: 7.44%; inhibition [28]: Active; Activity [29]: 37%; Activity [30]: 90%; inhibition [31]: Active; Activity [32]: 3.71%; inhibition [33]: Active; Activity [34]: 7%; Activity [35]: 49%; Activity [36]: 66%; Activity [37]: Active
